Experimental data published in ChEMBL document CHEMBL1770090, “Synthesis, antimicrobial, antioxidant, anti-hemolytic and cytotoxic evaluation of new imidazole-based heterocycles” (Eur J Med Chem, 2011).
≈ marks a conversion by molar mass, not a printed value.

Assays:
[1] = Cytotoxicity against mouse EAC cells assessed as cell viability using trypan blue staining after 2 hrs by hemocytometer analysis; format: functional, cell-based; settings: Ehrlich
Priestia megaterium [2] = experiment: Antimicrobial activity against Bacillus megaterium ATCC 9885 after 24 hrs by agar well diffusion method; format: functional
How it was run: (§1)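 Agar well diffusion. Inocula of 100 µL: bacteria 1 × 10^8 CFU/mL on nutrient agar, yeast 1 × 10^6 CFU/mL on Sabouraud dextrose agar, fungi 1 × 10^4 spore/mL on potato dextrose agar. 10 mm wells received 100 µL of compound at 100 mg/mL in DMSO. Bacteria incubated 24 h at 37 °C, fungi 48 h at 28 °C. Controls were DMSO, ciprofloxacin 50 µg/mL and ketoconazole 50 µg/mL. Inhibition zone diameter in mm, scored N.A. to ++++, average of triplicates.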

Bacillus subtilis [3] = experiment: Antimicrobial activity against Bacillus subtilis ATCC 6633 after 24 hrs by agar well diffusion method; format: functional; how it was run: as §1
Escherichia coli [4] = experiment: Antimicrobial activity against Escherichia coli ATCC 25922 after 24 hrs by agar well diffusion method; format: functional; how it was run: as §1
[5] = Antioxidant activity in rat erythrocytes assessed as inhibition of peroxyl radicals-induced hemolysis at 2 mM after 2 hrs; format: functional; settings: Erythrocyte, read-out: INH
How it was run: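 Rat blood from cardiac puncture, heparinized. Erythrocytes were washed three times in 0.15 M NaCl. A 10% suspension in PBS pH 7.4 was mixed with an equal volume of 200 mM AAPH in PBS containing sample, then shaken at 37 °C for 2 h. Mixture diluted with 8 volumes of PBS and centrifuged; supernatant A540 compared with a water-lysed sample for complete hemolysis. L-ascorbic acid was the positive control. Mean ± SD.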

Pseudomonas aeruginosa [6] = experiment: Antimicrobial activity against Pseudomonas aeruginosa ATCC 27953 after 24 hrs by agar well diffusion method; format: functional; how it was run: as §1
Escherichia coli [7] = experiment: Antimicrobial activity against Escherichia coli ATCC 25922 after 24 hrs by two fold serial dilution technique; format: functional; settings: ATCC 25922, 24 h
How it was run: (§2)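 Tested only compounds giving inhibition zones ≥ 16 mm, by two-fold serial dilution in nutrient broth. Final concentrations were […], 175, 87.5, 43.8 and 21.9 µg/mL. Each 5 mL tube received 0.1 mL inoculum of about 1 × 10^8 CFU/mL and was incubated 24 h at 37 °C. MIC was the lowest concentration with no growth.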

Staphylococcus aureus [8] = experiment: Antimicrobial activity against Staphylococcus aureus ATCC 29213 after 24 hrs by agar well diffusion method; format: functional; how it was run: as §1
Priestia megaterium [9] = experiment: Antimicrobial activity against Bacillus megaterium ATCC 9885 after 24 hrs by two fold serial dilution technique; format: functional; settings: ATCC 9885, 24 h; how it was run: as §2
Aspergillus niger = experiment: Antimicrobial activity against Aspergillus niger after 48 hrs by agar well diffusion method; format: functional; how it was run: as §1
Staphylococcus aureus [10] = experiment: Antimicrobial activity against Staphylococcus aureus ATCC 29213 after 24 hrs by two fold serial dilution technique; format: functional; settings: ATCC 29213, 24 h; how it was run: as §2
[11] = Antioxidant activity assessed as ABTS radical scavenging activity at 2 mM; format: functional
How it was run: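 ABTS (60 µM, 2 mL) was oxidized with MnO2 (25 mg/mL, 3 mL) in 0.1 M phosphate buffer pH 7, then centrifuged and filtered, with A734 adjusted to about 0.5. 50 µL of 2 mM compound in MeOH/phosphate buffer (1:1) was added. Colour loss expressed as % inhibition. L-ascorbic acid was the standard; blank and negative controls used MeOH/buffer.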

Candida albicans = experiment: Antimicrobial activity against Candida albicans NRRL Y-477 after 48 hrs by agar well diffusion method; format: functional; how it was run: as §1
Bacillus subtilis [12] = experiment: Antimicrobial activity against Bacillus subtilis ATCC 6633 after 24 hrs by two fold serial dilution technique; format: functional; settings: ATCC 6633, 24 h; how it was run: as §2
Klebsiella pneumoniae [13] = experiment: Antimicrobial activity against Klebsiella pneumoniae ATCC 13883 after 24 hrs by agar well diffusion method; format: functional; how it was run: as §1
Pseudomonas aeruginosa [14] = experiment: Antimicrobial activity against Pseudomonas aeruginosa ATCC 27953 after 24 hrs by two fold serial dilution technique; format: functional; settings: ATCC 27953, 24 h; how it was run: as §2
Klebsiella pneumoniae [15] = experiment: Antimicrobial activity against Klebsiella pneumoniae ATCC 13883 after 24 hrs by two fold serial dilution technique; format: functional; settings: ATCC 13883, 24 h; how it was run: as §2

| Structure (SMILES) | IC50 [1] [µg/mL] | diameter of the inhibition zone (DIZ) (Priestia megaterium [2]) | diameter of the inhibition zone (DIZ) (Bacillus subtilis [3]) | diameter of the inhibition zone (DIZ) (Escherichia coli [4]) [mm] | percent hemolysis at 2000 µM [5] [%] | diameter of the inhibition zone (DIZ) (Pseudomonas aeruginosa [6]) | MIC (Escherichia coli [7]) [µg/mL] | diameter of the inhibition zone (DIZ) (Staphylococcus aureus [8]) | MIC (Priestia megaterium [9]) [µg/mL] | diameter of the inhibition zone (DIZ) (Aspergillus niger) | MIC (Staphylococcus aureus [10]) [µg/mL] | inhibition [11] [%] | diameter of the inhibition zone (DIZ) (Candida albicans) | MIC (Bacillus subtilis [12]) [µg/mL] | diameter of the inhibition zone (DIZ) (Klebsiella pneumoniae [13]) | MIC (Pseudomonas aeruginosa [14]) [µg/mL] | MIC (Klebsiella pneumoniae [15]) [µg/mL] |
| --- | --- | --- | --- | --- | --- | --- | --- | --- | --- | --- | --- | --- | --- | --- | --- | --- | --- |
| C/C(=N\NC(=O)/C(C#N)=C\c1ccc(F)cc1)c1nc(-c2ccccc2)[nH]c1C | 85.2 (≈ 220 µM) | >=21 mm | 16 mm | 16 | 0.86 | 16 mm | 21.9 (≈ 56.5 µM) | >=21 mm | 21.9 (≈ 56.5 µM) | <=4 mm | 21.9 (≈ 56.5 µM) | 68.6 | <=4 mm | 43.8 (≈ 113 µM) | 10 mm | 21.9 (≈ 56.5 µM) | – |
| O=C(O)c1cn(C2CC2)c2cc(N3CCNCC3)c(F)cc2c1=O [CIPROFLOXACIN] | – | 16 mm | >=21 mm | 16 | – | >=21 mm | 21.9 (≈ 66.1 µM) | 16 mm | 21.9 (≈ 66.1 µM) | <=4 mm | 21.9 (≈ 66.1 µM) | – | <=4 mm | 10.9 (≈ 32.9 µM) | >=21 mm | 10.9 (≈ 32.9 µM) | 10.9 (≈ 32.9 µM) |
